Data reported in PMC12236005 (Journal of Nanobiotechnology, 2025).

What was measured:
H2O2 treated H9c2 cells [1] = experiment: Intracellular ROS, DHE probe; type: cell-based; settings: DHE staining, 4 h treatment, n = 5
How it was run: (§1)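 H9c2 cells cultured 24 h, then exposed to test compound for 4 h. Stained with a fluorescent probe: DHE for ROS, O38 for NO. Fluorescence microscopy, with mean fluorescence intensity taken per image. n = 5.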

H2O2 treated H9c2 cells [2] = experiment: Intracellular NO, O38 probe; type: cell-based; settings: 4 h treatment, n = 5
How it was run: as §1

H2O2 treated H9c2 cells [3] = experiment: Intracellular ONOO-/RNS, O58 probe; type: cell-based; settings: 4 h treatment, n = 5
How it was run: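 H9c2 cells (high-glucose DMEM, 10% FBS) were seeded and grown 24 h, then treated 4 h. Cells were stained with BBoxiProbe O58 for ONOO−, imaged by fluorescence microscopy, and mean fluorescence intensity was quantified. n = 5.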

H9c2 cells [4] = experiment: Cell protection under H2O2, CCK-8; type: cell-based; settings: 10 µM equivalent of PBA or/and ISN, 500 µM H2O2, 24 h, n = 5
How it was run: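 H9c2 cells (high-glucose DMEM, 10% FBS) seeded at 5 × 10^3/well and grown 24 h. Medium then replaced with treatments at 10 µM PBA and/or ISN equivalent, followed by 500 µM H2O2, with PBS as control. After 24 h, cells were given fresh medium containing 10% CCK-8 for 4 h. Supernatant absorbance was read at 450 nm to calculate viability.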

H9c2 cells [5] = experiment: Apoptosis by flow cytometry, Annexin V-PI staining; type: cell-based; settings: H9c2 + H2O2, 24 h treatment, n = 3
H2O2-treated H9c2 cells = experiment: Mitochondria-related cell injury probes; type: cell-based; settings: 6 h treatment, n = 5; for mitochondrial membrane potential: JC-10 probe
How it was run: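 H9c2 cells were seeded and grown 24 h, then treated for 6 h and stained with JC-10. Fluorescence images were taken, and membrane potential was expressed as the ratio of red to green fluorescence intensity. n = 5.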

HUVECs [6] = experiment: HUVEC migration; type: cell-based, human; settings: H2O2 treated; scratch assay 24 h and Transwell assay 8 h; n = 5
How it was run: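 Two formats. Scratch: HUVECs pre-stained with green fluorescent dye and grown to a confluent monolayer. Gap scratched with a pipette tip, then fresh medium with test compound added. Fluorescence images at 0 and 24 h give the percentage of wound area healed. Transwell: 8.0-µm pores, 8 × 10^4 cells in serum-free medium above, 10% FBS medium with test compound below, 8 h. Migrated cells stained with 0.1% crystal violet and counted in five random fields. n = 5.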

HUVECs [7] = experiment: Western blotting of VEGF, p-eNOS, eNOS; type: cell-based, human; settings: H2O2 treated HUVECs, immunoblot; n = 3
How it was run: (§2)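 Lysates from HUVECs or H9c2 cells were protein-quantified by BCA. Equal amounts were run on SDS-PAGE and transferred to PVDF. Membranes were blocked with 5% non-fat milk and probed with primary and secondary antibodies. Bands were detected by ECL chemiluminescence and quantified by densitometry. n = 3.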

MI mice = type: in vivo, C57BL/6 mice
[8] = DLS and TEM of self-assembled nanoaggregates; type: physicochemical; settings: self-assembly in aqueous solution; TEM images and DLS
cells = experiment: NO release from culture medium of cells, Griess assay; type: cell-based; settings: PDCs 10 µM
How it was run: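 PDCs (10 µM) were incubated with cells pretreated with PBS or H2O2 for 24 h. NO in the culture medium was measured by Griess assay at 0 h and 24 h.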

ABTS assay = settings: test kit; n = 3
DPPH assay = settings: PDCs 0-200 µM, DPPH 500 µM, 30 min in darkness, absorbance 517 nm; n = 3
How it was run: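 DPPH solution (500 µM before mixing) was combined with PDC solutions at 0, 5, 10, 25, 50, 100 and 200 µM and kept 30 min in darkness. Absorbance was read at 517 nm and scavenged DPPH calculated. Mean ± SEM, n = 3.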

H9c2 cells [9] = experiment: Western blotting of oxidative stress, inflammation and apoptosis proteins; type: cell-based; settings: H2O2 treated H9c2 cells, n = 3
How it was run: as §2

H9c2 cells [10] = experiment: Mitochondria TEM and cellular ATP; type: cell-based
HUVECs [11] = experiment: HUVEC survival under oxidative stress; type: cell-based, human; settings: H2O2, calcein-AM/PI staining and CCK-8 assay; n = 5
How it was run: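 CCK-8: 5 × 10^3 cells/well plated 24 h, then medium with test compound (10 µM equivalent of PBA and/or ISN) and 500 µM H2O2 (PBS control). After 24 h, 10% CCK-8 for 4 h, absorbance at 450 nm. Live/dead: 1 × 10^5 cells/well plated 24 h, treated 24 h, calcein AM/PI stain 30 min, fluorescence imaging, dead/live ratio quantified. n = 5.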

HUVECs [12] = experiment: Intracellular ROS, NO and RNS probes in HUVECs; type: cell-based, human; settings: H2O2 treated HUVECs, O38 probe; n = 5
How it was run: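 HUVECs (endothelial cell medium, 5% FBS plus growth supplements) were seeded and grown 24 h, then treated 4 h. Cells were stained with BBoxiProbe O38 for NO, imaged by fluorescence microscopy, and mean fluorescence intensity was quantified. Mean ± SEM, n = 5.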

HUVECs [13] = experiment: HUVEC tube formation assay; type: cell-based, human; settings: H2O2-treated HUVECs on Matrigel, 6 h; n = 5
How it was run: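 HUVECs (2.5 × 10^4 per well) seeded on Matrigel-coated wells with test compound and incubated 6 h. Bright-field images from five random fields scored for tube length, branching length and junction number. n = 5.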

[14] = In vivo distribution of Cy5.5-labeled PDCs; design: species or system mice
How it was run: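 Male C57BL/6 mice (10-week-old), sham or MI, received Cy5.5-labelled PDCs by tail-vein injection. A scrambled-peptide (non-targeting) conjugate served as control, and dye-labelled conjugates were normalised to equal fluorescence by UV-Vis. At 2 h and 6 h mice were euthanised. Hearts, lungs, livers, spleens and kidneys were imaged ex vivo and average radiance quantified.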

[15] = immunofluorescence, 28 days after MI, n = 4

Compound: OCc1ccc(O)cc1 [4-HBA, 4-hydroxybenzyl alcohol]
- intracellular ROS level (H2O2 treated H9c2 cells [1]): mitigate intracellular ROS in a concentration-dependent manner

Compound: O=[N+]([O-])O[C@@H]1CO[C@H]2[C@@H]1OC[C@@H]2O [ISN, isosorbide mononitrate, reference compound]
- intracellular ROS level (H2O2 treated H9c2 cells [1]): did not change the level of ROS inside cells
- intracellular level of NO (H2O2 treated H9c2 cells [2]): significantly increased the intracellular level of NO
- intracellular concentration of peroxynitrite (ONOO-) / RNS (H2O2 treated H9c2 cells [3]): dramatically elevated the intracellular concentration of peroxynitrite
- viability of H9c2 challenged with H2O2 (H9c2 cells [4]): increased the loss of myocytes
- apoptosis percentage (H9c2 cells [5]): 32.2%
- mitochondrial membrane potential (H2O2-treated H9c2 cells): negligible influence on the restoration of mitochondrial membrane potential
- migration of HUVECs (HUVECs [6]): barely promoted the H2O2-inhibited migration of HUVECs
- expression of VEGF and p-eNOS/eNOS ratio (HUVECs [7]): nor did it reverse the downregulated expression of angiogenesis-related proteins
- ROS in heart tissue (MI mice; DHE staining, day 1 after MI, i.v. 200 µg/kg equivalent of ISN, n = 4): little effects on tissue abundance of ROS
- RNS in heart tissue (MI mice; O56 staining, day 1 after MI, i.v. 200 µg/kg equivalent of ISN, n = 4): promoted vast generation of RNS
- angiogenesis in the border zone of infarct region (CD31+ capillaries, α-SMA+ arterioles) (MI mice; [15]): didn’t have any effects of neovascularization

Compound: CSTSMLKAC [CTP-PBA-ISN]
- diameter of spherical nanoaggregates [8]: 47 ± 4 nm
- NO concentration in culture medium (cells; cells treated with H2O2, 24 h): significantly increased NO concentration
- NO release in culture medium (cells; cells without H2O2 treatment, 24 h): moderated NO release
- ROS clearance, ABTS assay (ABTS assay): dose-dependent manner
- free radical clearance, DPPH assay (DPPH assay): dose-dependent manner
- intracellular level of NO (H2O2 treated H9c2 cells [2]): significantly increased the intracellular level of NO
- intracellular concentration of peroxynitrite (ONOO-) / RNS (H2O2 treated H9c2 cells [3]): did not increase the intracellular concentration of RNS
- TNF-α and IL-6 protein expression (H9c2 cells [9]; immunoblot): capably reversed such elevation
- intracellular expression of Nrf2, HO-1 and NQO-1 (H9c2 cells [9]; immunoblot): downregulated intracellular expression of Nrf2, HO-1 and NQO-1
- expression of BAX, Caspase3 and Bcl-2 (H9c2 cells [9]; western blotting): most effective in downregulation of apoptosis proteins (BAX, Caspase3) and upregulation of anti-apoptosis protein (Bcl-2)
- viability of H9c2 challenged with H2O2 (H9c2 cells [4]): potent preservation of cell survival
- apoptosis percentage (H9c2 cells [5]): 15.6%
- cytoplasmic calcium level (H2O2-treated H9c2 cells; Fluo-4 AM staining): reversed the abnormal elevation of cytoplasmic calcium level
- mitochondrial membrane potential (H2O2-treated H9c2 cells): potently restored the cross-membrane potential of mitochondria
- mitochondrial ROS (H2O2-treated H9c2 cells; MitoSOX staining): most effective in blocking the H2O2-induced overproduction of ROS in mitochondria
- ATP content (H9c2 cells [10]; H9c2 under H2O2, ATP assay kit, n = 3): increased ATP content
- structure of mitochondria (H9c2 cells [10]; H9c2 under H2O2, TEM): preserved the normal structure of mitochondria
- bio-viability and apoptosis of HUVECs under oxidative stress (HUVECs [11]): most effective in maintaining bio-viability and inhibiting apoptosis
- intracellular NO delivery (HUVECs [12]): maximizing intracellular NO delivery
- migration of HUVECs (HUVECs [6]): migration to the level similar to those of H2O2-untreated control
- tube formation (pseudopod length, number of junction, degree of branch) (HUVECs [13]): facilitated recovery in pseudopod length, number of junction and degree of branch
- expression of VEGF and p-eNOS/eNOS ratio (HUVECs [7]): remarkably upregulated
- accumulation in other organs ([14]; sham and MI animals, extended time after injections, n = 3): accumulated in the kidneys, livers, and lungs
- fibrotic area and infarct wall thickness (MI mice; Masson's trichrome, 28 days after MI, n = 4): reduced fibrotic area and increased infarct wall thickness
- ultrastructure of myocardial mitochondria (MI mice; TEM of tissue slices, 3 days after MI): ameliorated myocardial fiber rupture, mitochondrial damage and increased mitochondrial numbers
- apoptosis cardiomyocytes in infarcted myocardial tissue (MI mice; TUNEL staining, 3 days after MI, n = 4): lowest number of apoptosis cardiomyocytes
- cross-sectional area of cardiomyocytes (MI mice; WGA staining, 28 days after MI, n = 5): smaller cross-sectional area of cardiomyocytes
- OS proteins (NRF2, HO-1, NQO-1) and pro-inflammation cytokines (TNF-α, IL-6) in the heart (MI mice; Western blot, 1 day after MI, n = 3): significant decrease
- protein expressions of CS, IDH2 and OGDH in heart tissues (MI mice; immunoblot, 3 days after MI, n = 3): facilitated recovery of these downregulated mitochondria related rate-limiting enzymes
- angiogenesis in the border zone of infarct region (CD31+ capillaries, α-SMA+ arterioles) (MI mice; [15]): greatly promoted
- macrophage phenotype (CD86 / CD206) (MI mice; [15]): established a M2-dominant macroenvironment
- infarct area (MI mice; n = 3): greatly reduced

Compound: CSTSMLKAC [CTP-PBA]
- intracellular concentration of peroxynitrite (ONOO-) / RNS (H2O2 treated H9c2 cells [3]): downregulation of RNS inside cells
- viability of H9c2 challenged with H2O2 (H9c2 cells [4]): only partially restored the viability of H9c2
- apoptosis percentage (H9c2 cells [5]): 20.3%
- mitochondrial membrane potential (H2O2-treated H9c2 cells): limited effects

Compound: CSTSMLKAC [Cy5.5-CTP-PBA-ISN]
- fluorescent signal of infarcted hearts ([14]; MI mice, 2 h after injection via tail veins, ex vivo imaging): bright fluorescent signal
